According to ChEMBL document CHEMBL1123732, “Flavones. 1. Synthesis and antihypertensive activity of (3-phenylflavonoxy)propanolamines without beta-adrenoceptor antagonism” (J Med Chem, 1987):
The source made the active and inactive calls. The calls are words filed in the database; no cut-off is given here.

Experiments:
Rattus norvegicus [1] = assay: […] systolic blood pressure (SBP) for compound-treated group relative to the value for untreated control at 75 mg/kg dose (po) in spontaneously hypertensive rats(SHR); assay type: functional, Artery
Summary of the method: (§1)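 Male spontaneously hypertensive rats (Wistar-Kyoto strain), unanesthetized, dosed orally; systolic pressure measured by indirect tail cuff. Before each reading, rats warmed at 35-37 °C for 15-20 min to dilate the caudal artery. Five rats per treatment group; result is percentage fall in systolic pressure versus untreated control. Significance tested against control.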

Adrenergic receptor beta [2] = molecular target: T1, Adrenergic receptor beta (Rattus norvegicus, UniProt P18090+P10608+P26255); assay: Evaluated for beta-receptor affinity, determined in rat brain membrane fraction with [3H]- dihydroalprenolol; assay type: cell membranes
Summary of the method: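 Rat brain with cerebellum removed, homogenized in ice-cold 50 mM Tris-HCl pH 8.0 and spun at 50000g for 15 min, pellet washed once more the same way. Binding used 0.4-0.6 mg protein, 1 nM [3H]dihydroalprenolol, 50 mM Tris pH 8.0, and 5-10 competitor concentrations. IC50 read visually from a semilog plot; Ki from Cheng-Prusoff with KD approximately 1 nM.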

Rattus norvegicus [3] = assay: Percentage of fall in systolic blood pressure (SBP) at the following hours after dosing at 75 mg/kg (po) at 24 hr in spontaneously hypertensive rats(SHR); NS means not significant; assay type: functional, organism-based; set-up: dose 75 mg/kg; settings: Artery; summary of the method: as §1
Rattus norvegicus [4] = assay: Percentage of fall in systolic blood pressure (SBP) at the following hours after dosing at 75 mg/kg (po) at 2 hr in spontaneously hypertensive rats(SHR); NS means not significant; assay type: functional, organism-based; set-up: dose 75 mg/kg; settings: Artery; summary of the method: as §1
Rattus norvegicus [5] = assay: Percentage of fall in systolic blood pressure (SBP) at the following hours after dosing at 75 mg/kg (po) at 5 hr in spontaneously hypertensive rats(SHR); NS means not significant; assay type: functional, organism-based; set-up: dose 75 mg/kg; settings: Artery; summary of the method: as §1
Rattus norvegicus [6] = assay: Percentage of fall in systolic blood pressure (SBP) at the following hours after dosing at 75 mg/kg (po) at 7.5 hr in spontaneously hypertensive rats(SHR); assay type: functional, Artery; summary of the method: as §1
Rattus norvegicus [7] = assay: Percentage of fall in systolic blood pressure (SBP) at the following hours after dosing at 75 mg/kg (po) at 2 hr in spontaneously hypertensive rats(SHR); assay type: functional, Artery; summary of the method: as §1
Rattus norvegicus [8] = assay: Percentage of fall in systolic blood pressure (SBP) at the following hours after dosing at 75 mg/kg (po) at 24 hr in spontaneously hypertensive rats(SHR); assay type: functional, Artery; summary of the method: as §1
Rattus norvegicus [9] = assay: Percentage of fall in systolic blood pressure (SBP) at the following hours after dosing at 75 mg/kg (po) at 5 hr in spontaneously hypertensive rats(SHR); assay type: functional, Artery; summary of the method: as §1
Rattus norvegicus [10] = assay: Evaluated for the percentage inhibition of the depressor response of isoproterenol (0.25 mg/kg, iv) in spontaneously hypertensive rats at 150 mg/kg peroral dose; NI means no inhibition at 10 mg/kg, iv
Rattus norvegicus [11] = assay: Percentage of fall in systolic blood pressure (SBP) at the following hours after dosing at 75 mg/kg (po) at 2 hr in spontaneously hypertensive rats(SHR):NS means not significant; assay type: functional, organism-based; set-up: dose 75 mg/kg; settings: Artery; summary of the method: as §1
Rattus norvegicus [12] = assay: Percentage of fall in systolic blood pressure (SBP) at the following hours after dosing at 75 mg/kg (po) at 7.5 hr in spontaneously hypertensive rats(SHR) NS means not significant; assay type: functional, organism-based; set-up: dose 75 mg/kg; settings: Artery; summary of the method: as §1
Adrenergic receptor beta [13] = molecular target: T1, Adrenergic receptor beta; assay: Evaluated for beta-receptor affinity determined in rat brain membrane fraction with [3H]- dihydroalprenolol; assay type: cell membranes
Rattus norvegicus [14] = assay: Percentage of fall in systolic blood pressure (SBP) at the following hours after dosing at 8 mg/kg (po) at 5 hr in spontaneously hypertensive rats(SHR); assay type: functional, Artery; summary of the method: as §1
Rattus norvegicus [15] = assay: Percentage of fall in systolic blood pressure (SBP) after dosing at 8 mg/kg at 24 hr in spontaneously hypertensive rats(SHR). NS means not significant; assay type: functional, organism-based; set-up: dose 8 mg/kg; settings: Artery; summary of the method: as §1
Rattus norvegicus [16] = assay: […] systolic blood pressure (SBP) for compound-treated group relative to the value for untreated control at 8 mg/kg dose (po) in spontaneously hypertensive rats(SHR); assay type: functional, Artery; summary of the method: as §1
Rattus norvegicus [17] = assay: Percentage of fall in systolic blood pressure (SBP) after dosing at 8 mg/kg (po) at 7.5 hr in spontaneously hypertensive rats(SHR); assay type: functional, Artery; summary of the method: as §1
Rattus norvegicus [18] = assay: Percentage of fall in systolic blood pressure (SBP) after dosing at 17 mg/kg (po) at 5 hr in spontaneously hypertensive rats(SHR); assay type: functional, Artery; summary of the method: as §1
Rattus norvegicus [19] = assay: Percentage of fall in systolic blood pressure (SBP) after dosing at 17 mg/kg (po) at 24 hr in spontaneously hypertensive rats(SHR); assay type: functional, Artery; summary of the method: as §1
Rattus norvegicus [20] = assay: […] systolic blood pressure (SBP) for compound-treated group relative to the value for untreated control at 17 mg/kg dose (po) in spontaneously hypertensive rats(SHR); assay type: functional, Artery; summary of the method: as §1
Rattus norvegicus [21] = assay: Percentage of fall in systolic blood pressure (SBP) after dosing at 17 mg/kg (po) at 2 hr in spontaneously hypertensive rats(SHR). NS means not significant; assay type: functional, organism-based; set-up: dose 17 mg/kg; settings: Artery; summary of the method: as §1
Rattus norvegicus [22] = assay: Evaluated for the percentage inhibition of the depressor response of isoproterenol (0.25 mg/kg, iv) in spontaneously hypertensive rats at 150 mg/kg perorally; NI means no inhibition at 10 mg/kg, iv; assay type: functional, organism-based
Summary of the method: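 Male SHR, three per group, dosed orally 150 mg/kg as suspension in 4% Clearjel. At 4 h, anesthetized with sodium pentobarbital (45 mg/kg, ip); femoral artery and vein cannulated; arterial pressure monitored continuously. Isoproterenol given iv in 0.1 mL saline; depressor response compared with Clearjel vehicle-treated rats as percentage inhibition.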

Rattus norvegicus [23] = assay: Percentage of fall in systolic blood pressure (SBP) after dosing at 8 mg/kg (po) at 2 hr in spontaneously hypertensive rats(SHR). NS means not significant; assay type: functional, organism-based; set-up: dose 8 mg/kg; settings: Artery; summary of the method: as §1
Rattus norvegicus [24] = assay: Percentage of fall in systolic blood pressure (SBP) after dosing at 17 mg/kg (po) at 7.5 hr in spontaneously hypertensive rats(SHR); assay type: functional, Artery; summary of the method: as §1
Rattus norvegicus [25] = assay: Percentage of fall in systolic blood pressure (SBP) at the following hours after dosing at 75 mg/kg (po) at 7.5 hr in spontaneously hypertensive rats(SHR); NS means not significant; assay type: functional, organism-based; set-up: dose 75 mg/kg; settings: Artery; summary of the method: as §1
Rattus norvegicus [26] = species: Rattus norvegicus; assay: animal or person; settings: iv, read-out: Inhibition

Row | Structure (SMILES) | SBP (Rattus norvegicus [1]) [mmHg] | Decrease in SBP (Rattus norvegicus [3]) | Decrease in SBP (Rattus norvegicus [4]) | Decrease in SBP (Rattus norvegicus [5]) | Decrease in SBP (Rattus norvegicus [6]) [%] | Decrease in SBP (Rattus norvegicus [8]) [%] | Decrease in SBP (Rattus norvegicus [9]) [%] | also measured
1 | CCCCNCC(O)COc1ccc2c(=O)c(-c3ccccc3)c(-c3ccccc3)oc2c1 (configuration not stated) | 199 | inactive | inactive | inactive | 11 | – | – | Ki (Adrenergic receptor beta [2]): > 0.00005 M
2 | CCCN(C)CC(O)COc1ccc2c(=O)c(-c3ccccc3)c(-c3ccccc3)oc2c1.O=C(O)/C=C\C(=O)O (configuration not stated) | 199 | – | – | – | 10 | 18 | 9 | Decrease in SBP (Rattus norvegicus [7]): 7%; inhibition (Rattus norvegicus [10]): inactive
3 | C=CCNCC(O)COc1ccc2c(=O)c(-c3ccccc3)c(-c3ccccc3)oc2c1 (configuration not stated) | 197 | – | – | – | 11 | 9 | 10 | Decrease in SBP (Rattus norvegicus [11]): inactive; inhibition (Rattus norvegicus [10]): inactive
4 | CC(C)(C)NCC(O)COc1ccc2c(=O)c(-c3ccccc3)c(-c3ccccc3)oc2c1.Cl (configuration not stated) | 196 | inactive | inactive | inactive | – | – | – | Decrease in SBP (Rattus norvegicus [12]): inactive; Ki (Adrenergic receptor beta [2]): > 0.00005 M
5 | O=c1c(-c2ccccc2)c(-c2ccccc2)oc2cc(OCC(O)CNC3CCCCC3)ccc12 (configuration not stated) | 216 | – | inactive | – | 13 | 16 | 10 | –
6 | CC(C)NCC(O)COc1ccc2c(=O)c(-c3ccccc3)c(-c3ccccc3)oc2c1.Cl (configuration not stated) | – | – | – | – | – | – | – | Ki (Adrenergic receptor beta [13]): > 0.00005 M; Decrease in SBP (Rattus norvegicus [14]): 10%; Decrease in SBP (Rattus norvegicus [15]): inactive; SBP (Rattus norvegicus [16]): 198 mmHg; Decrease in SBP (Rattus norvegicus [17]): 8%; Decrease in SBP (Rattus norvegicus [18]): 14%; Decrease in SBP (Rattus norvegicus [19]): 11%; SBP (Rattus norvegicus [20]): 195 mmHg; Decrease in SBP (Rattus norvegicus [21]): inactive; inhibition (Rattus norvegicus [22]): inactive; Decrease in SBP (Rattus norvegicus [23]): inactive; Decrease in SBP (Rattus norvegicus [24]): 20%
7 | CC(C)NCC(O)COc1cccc2ccccc12 (configuration not stated) [PROPRANOLOL] | 212 | inactive | inactive | inactive | – | – | – | Decrease in SBP (Rattus norvegicus [25]): inactive; inhibition in vivo at 10 mg/kg (Rattus norvegicus [26]): 100%
